ChEMBL document CHEMBL4831496, “Noncovalent EGFR T790M/L858R inhibitors based on diphenylpyrimidine scaffold: Design, synthesis, and bioactivity evaluation for the treatment of NSCLC” (Eur J Med Chem, 2021)

Experiments:
[1] = target: Epidermal growth factor receptor (Homo sapiens, UniProt P00533, L858R/T790M); test: Inhibition of EGFR L858R/T790M double mutant (unknown origin) measured after 60 mins by ADP-Glo kinase based luminescence assay
[2] = target: Epidermal growth factor receptor (Homo sapiens, UniProt P00533); test: Inhibition of wild type EGFR (unknown origin) measured after 60 mins by ADP-Glo kinase based luminescence assay
[3] = test system: NCI-H1975; test: Antiproliferative activity against human NCI-H1975 cells harboring EGFR L858R/T790M mutant assessed as reduction in cell viability incubated for 72 hrs by CCK8 assay; format: functional, cell-based; conditions: NCI-H1975, 72 h
In short: (§1)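 Cells kept as monolayers at 37 °C, 5% CO2, seeded 3000-4000/well for 12 h, then exposed to compounds for 72 h. CCK-8 added for 1-2 h at 37 °C, absorbance read at 450 nm. Each dose run in triplicate, experiment repeated at least three times. IC50 taken from dose-response curves.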

[4] = test system: A-431; test: Cytotoxicity against human A-431 cells harboring wild type EGFR assessed as reduction in cell viability incubated for 72 hrs by CCK8 assay; format: cell-based; conditions: A-431, 72 h; in short: as §1
[5] = test system: A549; test: Antiproliferative activity against human A549 cells harboring KRAS G12S mutant assessed as reduction in cell viability incubated for 72 hrs by CCK8 assay; format: functional, cell-based; conditions: A549, 72 h; in short: as §1
[6] = Cytotoxicity against human HBE cells assessed as reduction in cell viability incubated for 72 hrs by CCK8 assay; format: cell-based; in short: as §1
[7] = test system: ASPC1; test: Antiproliferative activity against human ASPC1 cells assessed as reduction in cell viability incubated for 72 hrs by CCK8 assay; format: functional, cell-based; conditions: ASPC1, 72 h; in short: as §1
[8] = test system: NCI-H23; test: Antiproliferative activity against human NCI-H23 cells harboring KRAS mutant assessed as reduction in cell viability incubated for 72 hrs by CCK8 assay; format: functional, cell-based; conditions: NCI-H23, 72 h; in short: as §1
[9] = test system: L02; test: Antiproliferative activity against human L02 cells assessed as reduction in cell viability incubated for 72 hrs by CCK8 assay; format: cell-based; conditions: L02, 72 h
[10] = Selectivity index, ratio of IC50 for human A-431 cells harboring wild type EGFR (unknown origin) to IC50 for human NCI-H1975 cells harboring EGFR L858R/T790M mutant

Chain of Epidermal growth factor receptor (Homo sapiens, UniProt P00533) (P00533 whole entry): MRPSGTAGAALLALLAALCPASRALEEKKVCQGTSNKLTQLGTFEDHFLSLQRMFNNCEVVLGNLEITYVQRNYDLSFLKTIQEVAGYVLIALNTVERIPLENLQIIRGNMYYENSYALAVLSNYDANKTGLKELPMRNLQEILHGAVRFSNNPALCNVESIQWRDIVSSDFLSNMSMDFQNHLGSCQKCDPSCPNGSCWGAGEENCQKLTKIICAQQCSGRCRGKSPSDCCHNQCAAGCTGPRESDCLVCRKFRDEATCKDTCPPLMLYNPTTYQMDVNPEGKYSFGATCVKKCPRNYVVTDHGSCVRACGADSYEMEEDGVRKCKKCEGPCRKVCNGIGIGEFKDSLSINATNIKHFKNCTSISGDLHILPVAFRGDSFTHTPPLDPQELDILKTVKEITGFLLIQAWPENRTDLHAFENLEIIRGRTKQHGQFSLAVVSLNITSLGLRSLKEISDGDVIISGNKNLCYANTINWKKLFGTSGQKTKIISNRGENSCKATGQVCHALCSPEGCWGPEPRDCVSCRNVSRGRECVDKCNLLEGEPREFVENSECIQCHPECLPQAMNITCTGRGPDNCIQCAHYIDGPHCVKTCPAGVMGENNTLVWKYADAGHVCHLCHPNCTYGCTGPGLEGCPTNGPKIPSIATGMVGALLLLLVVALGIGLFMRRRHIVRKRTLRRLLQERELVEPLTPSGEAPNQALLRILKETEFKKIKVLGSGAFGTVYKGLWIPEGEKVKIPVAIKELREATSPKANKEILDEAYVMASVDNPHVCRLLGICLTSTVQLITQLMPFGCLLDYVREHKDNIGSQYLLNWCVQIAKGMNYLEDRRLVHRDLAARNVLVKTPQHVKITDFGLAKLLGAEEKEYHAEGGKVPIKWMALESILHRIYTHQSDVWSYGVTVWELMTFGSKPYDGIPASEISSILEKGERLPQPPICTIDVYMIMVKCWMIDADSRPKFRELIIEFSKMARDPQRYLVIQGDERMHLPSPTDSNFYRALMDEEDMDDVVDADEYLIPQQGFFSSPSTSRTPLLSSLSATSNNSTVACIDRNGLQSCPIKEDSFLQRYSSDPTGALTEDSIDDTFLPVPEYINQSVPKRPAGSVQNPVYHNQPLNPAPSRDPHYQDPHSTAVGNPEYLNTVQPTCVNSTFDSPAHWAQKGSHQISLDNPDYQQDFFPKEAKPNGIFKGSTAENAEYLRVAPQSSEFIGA
Chain of Epidermal growth factor receptor (Homo sapiens, UniProt P00533, L858R/T790M) (P00533 25-1210 T790M/L858R limits assumed): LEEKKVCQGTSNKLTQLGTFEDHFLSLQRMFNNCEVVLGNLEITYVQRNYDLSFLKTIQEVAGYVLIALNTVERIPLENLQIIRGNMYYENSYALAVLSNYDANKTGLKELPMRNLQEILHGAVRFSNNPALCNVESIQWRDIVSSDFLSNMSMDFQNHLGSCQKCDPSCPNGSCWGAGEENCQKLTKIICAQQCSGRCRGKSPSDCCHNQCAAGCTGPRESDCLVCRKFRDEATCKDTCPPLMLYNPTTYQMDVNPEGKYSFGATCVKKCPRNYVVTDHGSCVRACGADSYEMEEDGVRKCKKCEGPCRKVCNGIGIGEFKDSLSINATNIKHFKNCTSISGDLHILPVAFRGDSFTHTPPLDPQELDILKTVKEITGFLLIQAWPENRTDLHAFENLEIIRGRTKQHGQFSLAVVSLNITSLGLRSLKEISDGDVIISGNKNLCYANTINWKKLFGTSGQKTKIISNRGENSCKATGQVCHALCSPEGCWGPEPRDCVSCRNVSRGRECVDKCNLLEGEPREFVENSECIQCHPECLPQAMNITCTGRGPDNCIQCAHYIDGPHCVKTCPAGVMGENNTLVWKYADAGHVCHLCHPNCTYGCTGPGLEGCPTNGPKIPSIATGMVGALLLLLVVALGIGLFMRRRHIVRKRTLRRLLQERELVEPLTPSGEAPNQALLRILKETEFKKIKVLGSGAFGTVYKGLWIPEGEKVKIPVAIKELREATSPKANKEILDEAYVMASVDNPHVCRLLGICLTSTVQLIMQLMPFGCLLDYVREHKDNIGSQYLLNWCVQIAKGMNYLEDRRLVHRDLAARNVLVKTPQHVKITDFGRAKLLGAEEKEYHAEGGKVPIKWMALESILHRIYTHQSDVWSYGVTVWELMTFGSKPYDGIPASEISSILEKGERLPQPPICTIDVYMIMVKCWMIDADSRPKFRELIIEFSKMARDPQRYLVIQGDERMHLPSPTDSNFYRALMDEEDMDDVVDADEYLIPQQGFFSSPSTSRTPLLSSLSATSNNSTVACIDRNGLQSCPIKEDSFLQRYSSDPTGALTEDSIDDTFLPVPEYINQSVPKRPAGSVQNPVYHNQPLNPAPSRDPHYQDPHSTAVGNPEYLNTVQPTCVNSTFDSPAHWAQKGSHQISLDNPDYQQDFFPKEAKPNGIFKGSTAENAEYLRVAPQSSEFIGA

| Compound | IC50 [1] [nM] | IC50 [2] [nM] | IC50 [3] [nM] | IC50 [5] [nM] | IC50 [7] [nM] | IC50 [8] [nM] | IC50 [4] [nM] | IC50 [6] [µM] | IC50 [9] [nM] | Ratio IC50 [10] |
| --- | --- | --- | --- | --- | --- | --- | --- | --- | --- | --- |
| CN1CCN(CCOc2ccc(Nc3ncc(Cl)c(Nc4ccccc4C(=O)NO)n3)cc2)CC1 | 6.82 | 0.763 | 822 | 203 | 244 | 642 | 692 | 29.8 | 1950 | 0.84 |
| CNC(=O)c1ccccc1Nc1nc(Nc2ccc(OCCCN3CCC(C(=O)NO)CC3)cc2)ncc1Cl | 45 | 46.7 | 156 | 156 | < 156 | 2110 | 448 | 8.57 | < 1250 | 2.88 |
| O=C(COc1ccc(Nc2ncc(Cl)c(Nc3ccccc3C(=O)NO)n2)cc1)NO | 65.4 | 50.2 | 1110 | 1110 | 1580 | 6400 | 2060 | > 40 | 7870 | 1.86 |
| O=C(NO)c1ccccc1Nc1nc(Nc2ccc(CN3CCOCC3)cc2)ncc1Cl | 98.8 | 4.5 | < 78.1 | < 78 | < 156 | 554 | 2430 | 29.1 | < 1250 | >31.08 |
| CNC(=O)c1ccccc1Nc1nc(Nc2ccc(N3CCC(C(=O)NO)CC3)cc2)ncc1Cl | 49.9 | 119 | 329 | 329 | 499 | 1540 | 127 | 12.7 | 1730 | 0.39 |
| O=C(NO)c1ccccc1Nc1nc(Nc2ccc(OCC(=O)N3CCOCC3)cc2)ncc1Cl | 16 | 57.3 | 129 | 129 | 530 | 820 | 670 | 20.2 | 4810 | 5.19 |
| O=C(NO)c1ccccc1Nc1nc(Nc2ccc(OCCCN3CCOCC3)cc2)ncc1Cl | 64.8 | 1.25 | 321 | 321 | 1230 | 665 | 1400 | 26.5 | 1730 | 4.38 |
| O=C(CN1CCOCC1)Nc1ccc(Nc2ncc(Cl)c(Nc3ccccc3C(=O)NO)n2)cc1 | 113 | 126 | 385 | 385 | 750 | 1740 | 1530 | > 40 | 2110 | 3.98 |
| CNC(=O)c1ccccc1Nc1nc(Nc2ccc(NC(=O)CN3CCOCC3)c(C)c2)ncc1Cl | 3.89 |  | 333 |  |  |  |  |  |  |  |

The remaining compounds from weak to strong by IC50 [1], led by results:

| IC50 [1] [nM] | IC50 [2] [nM] | IC50 [3] [nM] | IC50 [5] [nM] | IC50 [7] [nM] | IC50 [8] [nM] | Compound | IC50 [4] [nM] | IC50 [6] [µM] | IC50 [9] [nM] | Ratio IC50 [10] |
| --- | --- | --- | --- | --- | --- | --- | --- | --- | --- | --- |
| 199 | 81.4 | > 10000 |  |  |  | O=C(O)c1ccccc1Nc1nc(Nc2ccc(OCC(=O)N3CCOCC3)cc2)ncc1Cl |  |  | 15500 |  |
| 117 | 1.09 | 245 | 245 | 374 | 8420 | CNC(=O)c1ccccc1Nc1nc(Nc2ccc(CN3CCC(C(=O)NO)CC3)cc2)ncc1Cl | 1160 | 15.9 | 1280 | 4.72 |
| 116 | 169 | 109 | 109 | 1410 | 801 | O=C(NO)c1ccccc1Nc1nc(Nc2ccc(N3CCOCC3)cc2)ncc1Cl | 1580 | > 40 | 2190 | 14.46 |
| 68.8 | 6.56 | < 78.1 | < 78 | < 156 | 217 | CN1CCN(c2ccc(Nc3ncc(Cl)c(Nc4ccccc4C(=O)NO)n3)cc2)CC1 | 253 | 22.6 | < 1250 | >3.24 |
| 0.245 | 32 | 2900 |  |  |  | CCOC(=O)c1ccccc1Nc1nc(Nc2ccc(OCC(=O)N3CCOCC3)cc2)ncc1Cl |  |  | 30200 |  |
